Measurements reported in ChEMBL document CHEMBL4480464, “Bioactive Dimeric Acylphloroglucinols from the Mexican Fern Elaphoglossum paleaceum” (J Nat Prod, 2019).
The source made the active and inactive calls. The rule behind the calls is not given here.

Tests used:
[1] = target: T1, Amine oxidase [flavin-containing] B (Rattus norvegicus, UniProt P19643); test: Inhibition of Wistar rat brain MAOB using kynuramine as substrate preincubated for 15 mins followed by substrate addition and measured after 15 mins by fluorescence assay
T1 sequence (P19643 whole entry): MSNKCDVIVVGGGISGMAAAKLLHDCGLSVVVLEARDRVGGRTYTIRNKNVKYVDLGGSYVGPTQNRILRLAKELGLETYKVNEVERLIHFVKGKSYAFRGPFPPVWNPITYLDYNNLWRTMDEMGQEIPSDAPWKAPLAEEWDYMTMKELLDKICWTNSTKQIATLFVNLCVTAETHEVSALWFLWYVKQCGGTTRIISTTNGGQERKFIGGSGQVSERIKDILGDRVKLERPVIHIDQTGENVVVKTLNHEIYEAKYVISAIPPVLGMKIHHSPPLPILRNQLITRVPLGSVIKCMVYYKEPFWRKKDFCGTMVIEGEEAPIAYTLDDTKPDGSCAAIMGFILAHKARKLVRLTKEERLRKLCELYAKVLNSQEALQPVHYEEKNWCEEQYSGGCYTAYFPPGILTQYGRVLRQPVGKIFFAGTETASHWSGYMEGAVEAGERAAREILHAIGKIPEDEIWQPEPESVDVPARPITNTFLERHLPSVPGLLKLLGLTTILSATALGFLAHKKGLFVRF
Outline: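 Enzyme: unpurified mitochondrial homogenate from brains (cerebellum removed) of adult male Wistar rats (180−220 g), adjusted to 2500 μg/mL protein in PBS pH 7.4. Samples dissolved in 10% DMSO, tested over 0.1−100 μg/mL. Kynuramine 1 mM substrate; pargyline 10 μM as MAO-B-selective reference. Both incubations at 37 °C; stopped with 2 M NaOH. 4-Hydroxyquinoline read at ex 315/em 380 nm. Triplicate; IC50 as mean ± standard error.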

MCF7 = test: Cytotoxicity against human MCF7 cells measured after 72 hrs by sulforhodamine B assay; assay type: functional, cell-based; conditions: MCF7, 72 h
Outline: (§1)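 Sulforhodamine B assay on human cancer lines in RPMI-1640 with 10% FBS, 104 cells/mL, 37 °C, 5% CO2. Treated in triplicate at about 70% confluence with 0.16–20 μg/mL sample in DMSO for 72 h. IC50 taken as concentration giving 50% of control growth, from a log10 concentration versus % viable cells plot.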

SiHa = test: Cytotoxicity against human SiHa cells measured after 72 hrs by sulforhodamine B assay; assay type: functional, cell-based; outline: as §1
[2] = Cytotoxicity against human HF6 cells measured after 72 hrs by sulforhodamine B assay; assay type: functional, cell-based; outline: as §1
PC-3 = test: Cytotoxicity against human PC3 cells measured after 72 hrs by sulforhodamine B assay; assay type: functional, cell-based; conditions: PC-3, 72 h; outline: as §1
[3] = Cytotoxicity against human HSF30 cells measured after 72 hrs by sulforhodamine B assay; assay type: cell-based
Outline: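 HFS-30 normal human skin fibroblasts grown in DMEM with 10% FBS at 37 °C, 5% CO2. Treated in triplicate at about 70% confluence with 0.16–20 μg/mL sample in DMSO for 72 h. Sulforhodamine B read-out. IC50 is concentration giving 50% of control growth.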

[4] = Selectivity index, ratio of IC50 for human HSF30 cells to IC50 for human HF6 cells
Outline: (§2)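 SI calculated as IC50 in HFS-30 fibroblasts divided by IC50 in each cancer line, all from the 72 h sulforhodamine B assay.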

[5] = target: T2, Amine oxidase [flavin-containing] A (Rattus norvegicus, UniProt P21396); test: Inhibition of Wistar rat brain MAOA using kynuramine as substrate preincubated for 15 mins followed by substrate addition and measured after 15 mins by fluorescence assay
T2 sequence (P21396 whole entry): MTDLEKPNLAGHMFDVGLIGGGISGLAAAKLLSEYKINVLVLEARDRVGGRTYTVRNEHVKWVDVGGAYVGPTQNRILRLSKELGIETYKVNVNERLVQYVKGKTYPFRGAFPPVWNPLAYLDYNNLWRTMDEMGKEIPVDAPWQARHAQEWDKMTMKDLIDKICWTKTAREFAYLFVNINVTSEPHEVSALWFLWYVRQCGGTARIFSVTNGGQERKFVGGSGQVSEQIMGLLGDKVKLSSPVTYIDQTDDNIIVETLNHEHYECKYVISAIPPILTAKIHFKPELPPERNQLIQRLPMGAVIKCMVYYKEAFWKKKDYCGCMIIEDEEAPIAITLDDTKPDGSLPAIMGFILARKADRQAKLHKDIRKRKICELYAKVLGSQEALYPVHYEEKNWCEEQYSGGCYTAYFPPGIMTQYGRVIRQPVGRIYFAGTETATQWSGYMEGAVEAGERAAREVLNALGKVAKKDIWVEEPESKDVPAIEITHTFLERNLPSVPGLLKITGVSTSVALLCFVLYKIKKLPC
Outline: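 Unpurified mitochondrial homogenate from brains of male Wistar rats (180–220 g), adjusted to 2500 μg/mL protein in PBS pH 7.4. Sample from 10% DMSO stock, tested over 0.1–100 μg/mL. Enzyme and sample preincubated 15 min at 37 °C, kynuramine (1 mM) added, incubated 15 min at 37 °C, stopped with 2 M NaOH. Triplicate.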

Rattus norvegicus = organism: Rattus norvegicus; test: Selectivity index, ratio of IC50 for Wistar rat brain MAOB to Wistar rat brain MAOA
RAW264.7 [6] = test: Cytotoxicity against LPS-induced mouse RAW264.7 cells assessed as cell killing at 123 to 164 uM measured after 24 hrs by resazurin dye based fluorescence assay; conditions: raw264.7, 24 h
Outline: (§3)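 After the 24 h LPS (1 μg/mL) plus compound exposure and nitrite sampling, RAW264.7 wells given fresh DMEM-F12 with 10% heat-inactivated FBS plus resazurin (2 mM stock). Incubated a further 10 h at 37 °C, 5% CO2. Viability read as resorufin fluorescence. Vehicle Tween 80. Three independent experiments, mean ± SD.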

[7] = Cytotoxicity against LPS-induced mouse RAW264.7 cells assessed as cell viability at 82 uM measured after 24 hrs by resazurin dye based fluorescence assay; conditions: LPS-induced RAW264.7 cells, read-out: Activity; outline: as §3
RAW264.7 [8] = test: Cytotoxicity against LPS-induced mouse RAW264.7 cells assessed as effect on cell viability at 41 uM measured after 24 hrs by resazurin dye based fluorescence assay; conditions: raw264.7, 24 h; outline: as §3
RAW264.7 [9] = test: Antiinflammatory activity in mouse RAW264.7 cells assessed as inhibition of LPS-induced nitric oxide production at 41 uM after 24 hrs by Griess assay; assay type: functional, cell-based
Outline: (§4)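 Murine RAW264.7 macrophages in DMEM-F12 with 10% heat-inactivated FBS, no antibiotics, 37 °C, 5% CO2. Cells (2 × 10^5 cells/mL) preincubated 1 h, then compound added in Tween 80 vehicle, then stimulated with LPS 1 μg/mL for 24 h. Nitrite in medium measured by Griess reagent, absorbance 540 nm, quantified against NaNO2 standard curve. Triplicate, mean ± SEM.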

[10] = Selectivity index, ratio of IC50 for human HSF30 cells to IC50 for human MCF7 cells; assay type: toxicity; conditions: HSF30 cells and MCF7 cells, read-out: Ratio IC50; outline: as §2
[11] = Selectivity index, ratio of IC50 for human HSF30 cells to IC50 for human SiHa cells; assay type: toxicity; conditions: HSF30 cells and SiHa cells, read-out: Ratio IC50; outline: as §2
[12] = Selectivity index, ratio of IC50 for human HSF30 cells to IC50 for human PC3 cells; assay type: toxicity; conditions: HSF30 cells and PC3 cells, read-out: Ratio IC50; outline: as §2
RAW264.7 [13] = test: Cytotoxicity against LPS-induced mouse RAW264.7 cells assessed as cell killing at 92 to 185 uM measured after 24 hrs by resazurin dye based fluorescence assay; conditions: raw264.7, 24 h; outline: as §3
RAW264.7 [14] = test: Cytotoxicity against LPS-induced mouse RAW264.7 cells assessed as effect on cell viability at 46 uM measured after 24 hrs by resazurin dye based fluorescence assay; conditions: raw264.7, 24 h; outline: as §3
RAW264.7 [15] = test: Antiinflammatory activity in mouse RAW264.7 cells assessed as inhibition of LPS-induced nitric oxide production at 46 uM after 24 hrs by Griess assay; assay type: functional, cell-based; outline: as §4

Row | SMILES | IC50 [1] [nM] | IC50 (MCF7) [nM] | IC50 (SiHa) [nM] | IC50 [2] [nM] | IC50 (PC-3) [nM] | IC50 [3] [nM] | Ratio IC50 [4] | IC50 [5] [nM] | Ratio IC50 (Rattus norvegicus) | Activity (RAW264.7 [6]) [%] | viability at 24 h, 82 µM [7] [%] | Activity (RAW264.7 [8]) | inhibition (RAW264.7 [9]) | selectivity ratio [10] | selectivity ratio [11] | selectivity ratio [12] | Activity (RAW264.7 [13]) [%] | Activity (RAW264.7 [14]) | inhibition (RAW264.7 [15])
1 | C#CCN(C)Cc1ccccc1 [PARGYLINE] | 220 | – | – | – | – | – | – | – | – | – | – | – | – | – | – | – | – | – | –
2 | CC(=O)O[C@H]1C(=O)[C@@]2(C)[C@H]([C@H](OC(=O)c3ccccc3)[C@]3(O)C[C@H](OC(=O)[C@H](O)[C@@H](NC(=O)c4ccccc4)c4ccccc4)C(C)=C1C3(C)C)[C@]1(OC(C)=O)CO[C@@H]1C[C@@H]2O [PACLITAXEL] | – | 50 | 1400 | 1600 | 150 | 2 | 0.001 | – | – | – | – | – | – | – | – | – | – | – | –
3 | CCCC(=O)c1c(O)c(CC2=C(O)[C@](C)(C/C=C(\C)CCC=C(C)C)C(O)=C(C(C)=O)C2=O)c(O)c(CC=C(C)C)c1OC | 4400 | > 10000 | 5600 | 6400 | 2900 | 80 | 0.013 | 1300 | 3.5 | 100 | 50 | Non-Toxic | Active | 0.0025 | 0.015 | 0.029 | – | – | –
4 | COc1cc([C@@H]2c3cc4c(cc3[C@H](O)[C@H]3COC(=O)[C@H]23)OCO4)cc(OC)c1OC [PODOFILOX] | – | 5 | 100 | 1000 | 200 | 2 | 0.002 | – | – | – | – | – | – | 0.45 | 0.02 | 0.11 | – | – | –
5 | CCCC(=O)c1c(OC)cc(O)c(CC2=C(O)[C@](C)(C/C=C(\C)CCC=C(C)C)C(O)=C(C(C)=O)C2=O)c1O | 4700 | > 10000 | 6000 | > 10000 | 1700 | 9 | 0.0005 | 31000 | 0.1 | – | – | – | – | 0.0002 | 0.002 | 0.005 | 100 | Non-Toxic | Active
